# Assay results of several laboratories.
# Compare with care: the assays were run in different laboratories.
# Cell line: HEK293
# Effect on: cell growth or viability
SMILES,technique,concentration,time,quantity,result
COc1ccccc1C(=O)/C=C/c1cn(Cc2cn(-c3ccnc4cc(Cl)ccc34)nn2)c2ccccc12,MTT,100 µM,24 h,viability,> 90%
O=C1C(NCCc2ccc(O)cc2)=CC2=NCCc3c[nH]c1c32,MTT,,72 h,CC50,3000 nM
O=C(Nc1ccc([N+](=O)[O-])cc1)c1ccc(F)cc1,resazurin,,48 h,CC50,> 20000 nM
CC(C)C[C@H](NC(=O)[C@H](Cc1ccccc1)NC(=O)c1cnccn1)B(O)O,resazurin,,48 h,CC50,8 nM
Cn1cc2c3c1C(=O)C(NCCc1ccc(O)cc1)=CC3=NCC2,MTT,,72 h,CC50,2500 nM
O=C(Nc1cccc([N+](=O)[O-])c1)c1cccc(C(F)(F)F)c1,resazurin,,48 h,CC50,> 20000 nM
NNC(=O)c1cn(Cc2ccccc2)c2ccc(Oc3ccccc3)cc2c1=O,resazurin,,48 h,CC50,> 20000 nM
O=C1c2[nH]cc3c2C(=NCC3)c2c(-c3ccc(O)cc3)c[nH]c21,MTT,,72 h,CC50,200 nM
Cc1ccc(Cn2cc(C(=O)N/N=C/c3ccc([N+](=O)[O-])s3)c(=O)c3cc(Cl)c(Cl)cc32)cc1,resazurin,,48 h,CC50,> 20000 nM
O=C(Nc1cccc([N+](=O)[O-])c1)c1ccccc1,resazurin,,48 h,CC50,> 20000 nM
CCCc1cc(=O)oc2cc(OCc3cc(=O)c(O)co3)ccc12,CCK-8,12 µM,24 h,viability,97.9%
O=C(Nc1ccc(Br)nn1)c1cccc(F)c1,resazurin,,48 h,CC50,> 20000 nM
COc1ccc2c(c1)c(=O)c(C(=O)NN)cn2Cc1ccc(C)cc1,resazurin,,48 h,CC50,> 20000 nM
NC1=CC2=NCCc3c[nH]c(c32)C1=O,MTT,,72 h,CC50,100 nM
O=C(Nc1ccc(C(F)(F)F)cc1)c1cccc(C(F)(F)F)c1,resazurin,,48 h,CC50,9250 nM
